Measured values from different studies.
Compare with care: the assays were run in different laboratories.
Target: Calcium/calmodulin-dependent protein kinase type 1G (CAMK1G, Homo sapiens, UniProt Q96NX5)

COc1ccnn2ncc(-c3ccnc(N(C)C)n3)c12
remaining binding (binding; 1 µM): 100%

O=C(c1ccc(Nc2nccc(-c3cc4ccccc4s3)n2)cc1)N1CCC(N2CCCC2)CC1
remaining binding (binding; competition with immobilised ligand; 1 µM): 72%

N#Cc1ccc(Nc2ccc3[nH]c(=O)[nH]c3c2)c(Cl)c1
remaining binding (cell-free assay; competition with immobilised ligand; 1 µM): 100%

CN(CCCC(F)(F)F)c1nccc(-c2cnn3ncccc23)n1
remaining binding (binding; 1 µM): 100%

O=C(c1ccc(Nc2ncc(Cl)c(-c3cc4ccccc4s3)n2)cc1)N1CCC(N2CCCC2)CC1
remaining binding (binding; competition with immobilised ligand; 1 µM): 82%

CNCc1ccccc1-c1csc([C@H](C)Nc2nc(C)nc3cc(OC)c(OC)cc23)c1
remaining binding (cell-free assay; competition with immobilised ligand; 1 µM): 96%

O=C(Nc1c[nH]nc1C(=O)NC1CCNCC1)c1cc(F)cc(F)c1
remaining binding (binding; competition with immobilised ligand; 1 µM): 83%

CNC(=O)[C@@H]1CC[C@@H](n2c(-c3ccc4cnccc4c3)nc3ccc(C(=O)NCc4cccc(C(N)=O)c4)cc32)C1
remaining binding (binding; competition with immobilised ligand; 1 µM): 98%

c1cnn2ncc(-c3ccnc(N4CCC45COC5)n3)c2c1
remaining binding (binding; 1 µM): 100%

COc1cnc(Nc2cccc(S(N)(=O)=O)c2)nc1N1CCN(c2ccccc2)C(=O)C1
remaining binding (binding; competition with immobilised ligand; 1 µM): 100%

Nc1ncc2c(n1)-c1c([nH]c3ccc(C#CC4CC4)cc13)CCCC2
remaining binding (binding; competition with immobilised ligand; 1 µM): 87%

O=C(Nc1ccc(Oc2ccc(F)cc2)cc1)N1CCc2ncccc2[C@H]1c1ccc(F)cc1
remaining binding (cell-free assay; competition with immobilised ligand; 1 µM): 100%

CC1CCCN1c1nccc(-c2cnn3ncccc23)n1 (stereo not shown)
remaining binding (binding; competition with immobilised ligand; 1 µM): 100%

CC(=O)N1CCC(c2ccc(C(=O)NC(=N)N)cc2C(F)(F)F)CC1
remaining binding (cell-free assay; competition with immobilised ligand; 1 µM): 100%

N[C@H]1CCN(c2nccc(-c3cnn4ncccc34)n2)C1
remaining binding (binding; competition with immobilised ligand; 1 µM): 93%

c1cncc(-c2cccc(Nc3nccc(NC4CCCCC4)n3)c2)c1
remaining binding (binding; competition with immobilised ligand; 10 µM): 81%

CN(c1nccc(-c2cnn3ncccc23)n1)C1CC1
remaining binding (binding; 1 µM): 100%

COc1cc(-c2cn(C3CCc4ccccc4N(CC(F)(F)F)C3=O)nn2)ccc1-n1ccc(C)n1 (stereo not shown)
remaining binding (cell-free assay; competition with immobilised ligand; 1 µM): 100%

FC(F)(F)Oc1cccc(-c2cnc3ccc(-c4ccncc4)nn23)c1
remaining binding (cell-free assay; competition with immobilised ligand; 5 µM): 73%

Cc1cnc(Nc2ccc(C(=O)N3CCC(N4CCCC4)CC3)cc2)nc1-c1cc2ccccc2s1
remaining binding (binding; competition with immobilised ligand; 1 µM): 68%

C[C@H]1CCN(c2nccc(-c3cnn4ncccc34)n2)C1
remaining binding (binding; 1 µM): 97%

COc1cc(-c2cn(C3CCc4c(F)cccc4N(CC(F)(F)F)C3=O)nn2)ccc1-n1cnc(C)c1 (stereo not shown)
remaining binding (cell-free assay; competition with immobilised ligand; 1 µM): 100%
